For series [1], the species on record is Rattus norvegicus. The series can be described thus: Inhibition of 5-LOX-mediated LTB4 production in arachidonic acid-stimulated RBL1 cells at 10 uM preincubated for 2 hrs followed by A23187 induction for 15 mins by LC/MS/MS analysis relative to control. A digest of the protocol:
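RBL-1 cells grown in RPMI/10% FBS, plated 9 × 10⁵ cells/well, held 2 h at 37 °C, then given compound for 2 h (screen at 10 μM, then concentration–response in triplicate). Stimulation was 12 μM A23187 for 15 min. Supernatants were extracted with MeOH/0.01% BHT and LTB₄ quantified by UPLC-MS/MS in negative ion mode.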

Series [2] can be described thus: Change in total alpha-tubulin levels in human QBI293 cells at 10 uM after 4 hrs by ELISA relative to control. The class given is cell-based. The conditions noted are these: qbi293, 4 h. The gist of the method: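 QBI-293 cells grown in DMEM/10% FBS at 37 °C, 5% CO2, plated 6 × 10⁵ cells/well, left overnight, then given vehicle or compound (1 and 10 μM) for 4 h. Cells were lysed in RIPA with protease inhibitors, 1 mM PMSF and 1 μM TSA, then spun at 100000g for 30 min. Total α-tubulin was measured by ELISA, normalized by BCA protein, expressed as fold change vs DMSO, triplicate, two-tailed unpaired t test.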

The species entered for series [3] is Homo sapiens. The series can be described thus: Induction of microtubule stabilization in human QBI293 cells assessed as increase in acetylated tubulin levels at 1 uM after 4 hrs by ELISA relative to control. It counts as cell-based. The gist of the method:
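QBI-293 cells grown in DMEM/10% FBS at 37 °C, 5% CO2, plated 6 × 10⁵ cells/well overnight, then treated with vehicle or compound (1 and 10 μM) for 4 h. Lysis was in RIPA with protease inhibitors, 1 mM PMSF and 1 μM TSA, followed by 100000g spin for 30 min. Acetylated α-tubulin was measured by ELISA on BCA-quantified supernatant, reported as fold change vs DMSO, at least triplicate, t test.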
(In general: ELISA stands for enzyme-linked immunosorbent assay.)

Series [4] can be described thus: Change in total alpha-tubulin levels in human QBI293 cells at 1 uM after 4 hrs by ELISA relative to control. The conditions noted are these: qbi293, 4 h.

As to `Cc1nc(C)n(-c2ccc(Cl)cc2)c1-c1c(F)cccc1F`, in series [1], the inhibition amounted to 40%. Moreover, the “fold change (FC)” value in series [2] was 1.2.
The compound `Fc1cccc(F)c1-c1cncn1-c1ccc(Cl)cc1` had an inhibition in series [1] of 46%. In series [2], the “fold change (FC)” value was found to be 1.2.
In series [1], `Cc1nc(Cl)c(-c2c(F)cccc2F)n1-c1ccc(Cl)cc1` showed an inhibition of 87%. In series [3], the fold change (FC) amounted to 2.5. In addition, the FC in series [4] came to 0.8.
As for `C[C@H](Nc1c(-c2c(F)cc(F)cc2F)c(Cl)nc2ncnn12)C(F)(F)F`, the fold change (FC) in series [3] is 2.5. Also, the Activity result in series [4] is reported as “Non-Toxic”.
Compound `CCc1nc(Cl)c(-c2c(F)cccc2F)n1-c1ccc(Cl)cc1` showed an inhibition in series [1] of 81%. In series [3], the fold change (FC) was 1.8. Further, the Activity entry in series [4] is listed as “Non-Toxic”.
Regarding `Cc1ccc(F)c(-c2cnc(Cl)n2-c2ccc(Cl)cc2)c1F`, the inhibition in series [1] was determined as 69%. Also, the “fold change (FC)” value in series [2] is 0.8. The FC in series [4] was determined as 0.9.
Regarding `Cc1nc(Cl)c(-c2c(F)ccc(F)c2F)n1-c1ccc(Cl)c(F)c1`, the inhibition in series [1] worked out at 75%. The “fold change (FC)” value came to 0.8 in series [2] and 3.9 in series [3]. Also, the FC in series [4] worked out at 0.7.
In series [1], `Cc1nc(Cl)c(-c2c(F)ccc(Cl)c2F)n1-c1ccc(Cl)cc1` gave an inhibition of 84%. Moreover, in series [3], the fold change (FC) came out at 1.7. The same compound showed an FC in series [4] of 0.6.
As to `C[C@H](Nc1c(-c2c(F)cc(OCCCN(C)C)cc2F)c(Cl)nc2ncnn12)C(F)(F)F`, the “fold change (FC)” value in series [2] is 0.7; in series [3], 6. The compound also registered an FC in series [4] of 0.4.
In the case of `COc1cc(F)c(-c2c(Cl)nc(C)n2-c2ccc(Cl)cc2)c(F)c1`, the inhibition in series [1] came to 88%. In addition, the figures for the “fold change (FC)” value in series [2] and in series [3] were 0.6 and 7.1, respectively. This compound also gave an FC in series [4] of 0.3.
For `COc1ccc(F)c(-c2c(Cl)nc(Cl)n2-c2ccc(Cl)cc2)c1F`, in that order: 88%, 0.9, 5.1 and 0.4.
For `COc1cc(F)c(-c2c(Cl)nc(Cl)n2-c2ccc(Cl)cc2)c(F)c1` the same measures were 38%, 0.6, 3.3 and 0.3.

The inhibition is how much of the control response was suppressed. A high value points to strong suppression.

(Values after ChEMBL document CHEMBL4014332, “Multitargeted Imidazoles: Potential Therapeutic Leads for Alzheimer's and Other Neurodegenerative Diseases” (J Med Chem, 2017).)
